Laboratory results taken from PubChem BioAssay.
The source made the active and inactive calls.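 Rule for the calls, unless noted: active = visual image review flags a hit and inhibition of aggregation exceeds 20%; inconclusive = visual hit but inhibition at or below 20%; inactive = no hit on visual image review.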

Assays:
[1] = inhibitors of TNFa-induced NFkB p65 translocation, primary screen, imaging, HUVEC, MLSMR starter and 10KST1 sets (AID 438;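 active = inhibition above 20% together with a positive visual image hit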;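 note: compound added about 3h40 before a 20 min TNFalpha stimulation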;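 for inhibition: signal is the nuclear over cytoplasmic p65 intensity ratio per well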); settings: HUVEC TNFa-induced p65 nuclear translocation; cell count: measured here: nuclei count (cytotoxicity indicator), at 2.08 µM; inhibition: at 2 µM, stronger effect = higher value, 0% TNFa-plus-vehicle, 100% no-TNFa wells
[2] = inhibitors of mutant huntingtin aggregation, primary screen, imaging, exon1htt(103Q)mCFP cells, high-content imaging (AID 483); settings: exon1htt(103Q)mCFP cell line, aggregate imaging, at 2 µM; inhibition of aggregation: stronger effect = higher value; nuclei count: measured here: cell count, toxicity;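 note: compound exposure lasted 3 days before fixation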;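 for nuclei count: percent of the per-plate median nuclei count of sample wells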
[3] = inhibitors of E-selectin induction by TNFa, primary screen, imaging, HUVEC, immunofluorescence, MLSMR starter and 10KST1 sets (AID 487;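 active = visually confirmed hit in the image check and inhibition above 20%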;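 for inhibition: signal is fraction of cell area covered by stained E-selectin grains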;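 for nuclei count: 100% = median nuclei count of all wells on the same plate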); settings: HUVEC TNFalpha-induced E-selectin immunofluorescence imaging, at 2 µM; inhibition: stronger effect = higher value; nuclei count: measured here: cell number, toxicity
[4] = target: Voltage-gated potassium channel subunit beta-2 (Rattus norvegicus) (UniProt P62483); test: KvBeta enzyme negative modulators, primary screen, biochemical, NADPH fluorescence (AID 622;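 active = fluorescence slope higher than the sample average by over 3 SD, cut at about -0.22 in these data, passing the limit was not always enough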;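 note: slope of raw intensity against log time taken from 70 to 1610 s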); settings: recombinant KvBeta, 4-cyanobenzaldehyde reduction, at 10 µM, stronger effect = higher value
Chain of Voltage-gated potassium channel subunit beta-2 (Rattus norvegicus) (P62483 whole entry, looked up): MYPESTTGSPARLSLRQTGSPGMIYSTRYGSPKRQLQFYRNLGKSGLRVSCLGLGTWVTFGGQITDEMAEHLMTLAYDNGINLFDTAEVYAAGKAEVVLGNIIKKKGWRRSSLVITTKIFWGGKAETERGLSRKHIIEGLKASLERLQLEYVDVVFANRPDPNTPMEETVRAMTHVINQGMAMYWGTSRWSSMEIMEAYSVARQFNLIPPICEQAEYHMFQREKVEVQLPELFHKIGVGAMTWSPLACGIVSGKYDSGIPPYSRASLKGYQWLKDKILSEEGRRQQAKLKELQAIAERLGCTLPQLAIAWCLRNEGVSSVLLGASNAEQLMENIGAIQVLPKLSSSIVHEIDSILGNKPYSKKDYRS

[5] = target: Voltage-gated potassium channel subunit beta-2 (Rattus norvegicus) (UniProt P62483); test: KvBeta positive modulators, primary screen, biochemical, NADPH fluorescence (AID 623;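 active = NADPH fluorescence slope more negative than the mean of all samples by about 3 SD, 99.7% confidence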;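 note: fluorescence intensity change per second fitted from 20 to 320 s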); settings: Recombinant KvBeta, NADPH fluorescence decrease slope, 10 min; at 10 µM; stronger effect = lower value
[6] = target: Muscarinic acetylcholine receptor M4 (Homo sapiens) (UniProt P08173); test: compounds altering M4/GIRK thallium flux, either direction, primary screen, M4 allosteric agonist project, cell-based, HEK293 M4/GIRK, BTC-AM (AID 625;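 active = fluorescence slope after compound addition differing from the mean of all tested samples at 99.7% confidence, mostly higher but some lower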;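 note: thallium influx through GIRK channels coupled to M4 in HEK293 cells with BTC-AM dye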); settings: at 10 µM, actives lie on both sides
Chain of Muscarinic acetylcholine receptor M4 (Homo sapiens) (P08173 whole entry, looked up): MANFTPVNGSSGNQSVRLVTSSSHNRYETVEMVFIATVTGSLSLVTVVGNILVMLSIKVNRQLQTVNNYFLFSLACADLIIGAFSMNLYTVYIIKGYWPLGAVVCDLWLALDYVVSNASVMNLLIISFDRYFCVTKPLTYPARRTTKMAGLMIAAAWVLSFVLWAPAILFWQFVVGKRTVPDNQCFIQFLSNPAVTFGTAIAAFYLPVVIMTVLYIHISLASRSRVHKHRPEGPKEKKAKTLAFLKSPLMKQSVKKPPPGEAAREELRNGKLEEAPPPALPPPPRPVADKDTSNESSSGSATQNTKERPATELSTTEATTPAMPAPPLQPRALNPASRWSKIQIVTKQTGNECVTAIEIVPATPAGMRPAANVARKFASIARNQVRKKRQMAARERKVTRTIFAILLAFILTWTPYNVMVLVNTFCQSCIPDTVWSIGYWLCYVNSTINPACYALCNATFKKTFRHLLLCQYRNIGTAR
How it was run: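 Material – HEK293 cells with M4 receptor and GIRK channels · Buffer or medium – pH 7.3 thallium assay buffer · Doses – one dose, 10 µM final · Timing – cells overnight at 37 °C, BTC-AM loading 1 h, reads 2 min total · Measured by – kinetic fluorescence with BTC-AM dye · Controls – carbachol and DMSO controls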

[7] = inhibitors of Sendai virus-induced IRF3 signaling, primary screen, TLR/RLR signaling modifier project, cell-based, Sendai virus stimulus, luciferase, 10K MLSCN set (AID 602276;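 active = inhibition at or above 50% at 10 µM; inactive = inhibition below 50%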;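 note: firefly luciferase from ISG56 promoter only with Renilla not read in this screen; 0% = Sendai virus plus DMSO and 100% = medium plus DMSO without virus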); settings: HEK293 RL24 IRF3 luciferase reporter, at 10 µM, stronger effect = higher value
[8] = inhibitors of poly I:C-induced TLR3 signaling, primary screen, cell-based, poly I:C stimulus, luciferase, 10K MLSCN set (AID 602277;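 active = inhibition of the reporter signal at or above 50%; inactive = inhibition below 50%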); settings: HEK293-TLR3 RL24 IRF3 luciferase reporter, at 10 µM, stronger effect = higher value

Row | SMILES | cell count [1] | inhibition [1] | inhibition of aggregation [2] | nuclei count [2] [%] | inhibition [3] | nuclei count [3] [%] | fluorescence slope [4] | NADPH fluorescence slope [5] | fluorescence slope [6] | inhibition [7] | inhibition [8]
1 | Cc1cc2ncn(N)c2cc1C | 711 | -25.9% (inactive) | -20.7% (inactive) | 108 | -53.3% (inactive) | 118 | -0.224 (inactive) | -1e-05 (inactive) | 0.00519 (inactive) | 17.6% (inactive) | 15.1% (inactive)
2 | CCC(=O)N1CCc2cc(OC)c(OC)cc2C1COc1ccc(C(=O)OC)cc1 (stereo not drawn) | 767 | -20.4% (inactive) | -5.1% (inactive) | 128 | 36.5% (inactive) | 108 | -0.543 (inactive) | -2e-05 (inactive) | 0.00388 (inactive) | 23.8% (inactive) | 6.29% (inactive)
3 | CCCCN(CCCNC(=O)C1CCN(S(=O)(=O)CC)CC1)c1ccccc1 | 547 | 7.2% (inactive) | -2.7% (inactive) | 130 | -81.6% (inactive) | 165 | -0.441 (inactive) | 2.9e-05 (inactive) | 0.00466 (inactive) | 8.2% (inactive) | 25.8% (inactive)
4 | COc1ccccc1NC(=O)c1nnn(CC(=O)Nc2ccccc2)c1N | 234 | -4.4% (inactive) | -30.9% (inactive) | 95.9 | -9.9% (inactive) | 103 | -0.416 (inactive) | 5.5e-05 (inactive) | 0.00673 (inactive) | 9.85% (inactive) | 23.6% (inactive)
5 | COc1ccccc1CNC(=O)C1CCN(S(=O)(=O)N2CCCCC2)CC1 | 571 | -1.8% (inactive) | 4.5% (inactive) | 102 | -44.6% (inactive) | 89.6 | -0.426 (inactive) | -3.4e-05 (inactive) | 0.00585 (inactive) | 14% (inactive) | 21.7% (inactive)
6 | CCOC(=O)C(NC(=O)C1CCCN1C(=O)OCc1ccccc1)C(=O)OCC (stereo not drawn) | 586 | 7.2% (inactive) | -1.6% (inactive) | 105 | -11% (inactive) | 97.9 | -0.567 (inactive) | -1.7e-05 (inactive) | 0.00516 (inactive) | 20.4% (inactive) | 32% (inactive)
7 | COc1ccc(Cn2c(=O)[nH]c3cc(C(=O)NCCCN4CCCC4)ccc3c2=O)cc1 | 474 | -5.2% (inactive) | 30.8% (inactive) | 88.2 | 30.4% (inactive) | 139 | -0.26 (inactive) | -1.4e-05 (inactive) | 0.00648 (inactive) | 11% (inactive) | -6.33% (inactive)
8 | Cc1ccc(S(=O)(=O)N(C)CC(=O)NC2CCCC2)cc1 | 226 | 10.1% (inactive) | 1.1% (inactive) | 90.7 | -98.8% (inactive) | 148 | -0.453 (inactive) | -2.6e-05 (inactive) | 0.00453 (inactive) | 10.5% (inactive) | 29.4% (inactive)
9 | Cn1c(=O)c2c(nc(SCc3nn[nH]n3)n2Cc2ccccc2F)n(C)c1=O | 481 | -9.5% (inactive) | 13.9% (inactive) | 81.9 | -5.3% (inactive) | 96.9 | -0.535 (inactive) | 4.4e-06 (inactive) | 0.00622 (inactive) | 15% (inactive) | 17.9% (inactive)
10 | S=c1nc(C2CC2)[nH]c2ccccc12 | 469 | 0.8% (inactive) | -8.3% (inactive) | 106 | -99% (inactive) | 118 | -0.49 (inactive) | -4.4e-05 (inactive) | 0.0139 (active) | 19% (inactive) | 20.9% (inactive)
11 | NC(=O)SCC(=O)Nc1cccc(Cl)c1 | 449 | -0.5% (inactive) | -7.6% (inactive) | 119 | -267% (inactive) | 132 | -0.576 (inactive) | -1.5e-06 (inactive) | 0.00648 (inactive) | 18.6% (inactive) | 15.3% (inactive)
12 | O=c1c2ccccc2nnn1CSc1nc2cc(Cl)ccc2c(=O)n1Cc1ccco1 | 386 | 12.2% (inactive) | 7.5% (inactive) | 76 | -101% (inactive) | 113 | -0.56 (inactive) | -5e-05 (inactive) | 0.00813 (inactive) | -18.1% (inactive) | -12.2% (inactive)
13 | Cc1ccc(-c2ccc(/C=N/n3cnnc3)o2)cc1Cl | 432 | -1.5% (inactive) | 2.7% (inactive) | 85.3 | 10.4% (inactive) | 110 | -0.555 (inactive) | -1.9e-05 (inactive) | 0.00662 (inactive) | 3.11% (inactive) | -7.7% (inactive)
14 | CCS(=O)(=O)N1CCC(C(=O)NC2CCCCC2)CC1 | 572 | 4.5% (inactive) | 7.8% (inactive) | 110 | 15.2% (inactive) | 118 | -0.483 (inactive) | -0.000241 (inactive) | 0.00287 (inactive) | 10% (inactive) | 16% (inactive)
15 | CCOc1ccc(CCNC(=O)CCc2nc(-c3ccc(OC)cc3)no2)cc1OCC | 322 | -3.5% (inactive) | 1.2% (inactive) | 87.7 | -64.9% (inactive) | 146 | -0.529 (inactive) | 3.2e-05 (inactive) | 0.00633 (inactive) | 12.2% (inactive) | 12.3% (inactive)
16 | CN(C)S(=O)(=O)c1ccc(C(=O)Nc2ccccc2C(=O)O)cc1 | 487 | -8.9% (inactive) | 13.1% (inactive) | 83 | -1.2% (inactive) | 78 | -0.52 (inactive) | -3.3e-05 (inactive) | 0.00545 (inactive) | 2.15% (inactive) | 46.7% (inactive)
17 | CC(C)Oc1ccc(C2C(C(=O)c3ccco3)=C(O)C(=O)N2CCCN(C)C)cc1 (stereo not drawn) | 694 | -5.2% (inactive) | 17.7% (inactive) | 80.9 | -16.4% (inactive) | 112 | -0.476 (inactive) | -0.000237 (inactive) | 0.00376 (inactive) | 13.1% (inactive) | 8.15% (inactive)
18 | CC(C)(C)SCCNC(=O)COc1ccccc1 | 368 | -2.3% (inactive) | 16.8% (inactive) | 91.5 | -16.9% (inactive) | 110 | -0.32 (inactive) | -4.6e-05 (inactive) | 0.00624 (inactive) | 1.01% (inactive) | -18% (inactive)
19 | Cn1cnnc1SCC(=O)Nc1ccccc1Sc1ccccc1 | 740 | 4% (inactive) | -6.3% (inactive) | 93.3 | -36.2% (inactive) | 127 | -0.215 (inactive) | -2.9e-05 (inactive) | 0.00628 (inactive) | 13.5% (inactive) | 8.17% (inactive)
20 | CC1(C)C2CCC1(CS(=O)(=O)NCc1ccc(C(=O)O)cc1)C(=O)C2 (stereo not drawn) | 517 | -16.3% (inactive) | 1.1% (inactive) | 90.1 | 46.1% (inactive) | 100 | -0.606 (inactive) | 2.9e-05 (inactive) | 0.00724 (inactive) | 36.1% (inactive) | 30.6% (inactive)
21 | Cc1nc2ccc(NC(=O)N3CCOCC3)cc2s1 | 416 | 0.5% (inactive) | -0.3% (inactive) | 96.2 | -51% (inactive) | 109 | -0.497 (inactive) | 8.6e-06 (inactive) | 0.00618 (inactive) | 10.7% (inactive) | 8.12% (inactive)
22 | COC(=O)c1[nH]c2ccccc2c1NS(=O)(=O)c1ccc(OC)cc1OC | 655 | -11.9% (inactive) | 13% (inactive) | 103 | -72% (inactive) | 118 | -0.524 (inactive) | -0.000111 (inactive) | 0.00563 (inactive) | 19.9% (inactive) | 37.3% (inactive)
23 | CCOC(=O)CN1C2=NCCN2c2ccccc21 | 428 | 3.8% (inactive) | -1.1% (inactive) | 76.3 | -107% (inactive) | 125 | -0.605 (inactive) | -8.6e-06 (inactive) | 0.00469 (inactive) | 13.8% (inactive) | 18.8% (inactive)
24 | CNC(=O)CN(C#N)c1nc(N(C)C)nc(N(C)C)n1 | 349 | -2.3% (inactive) | 5.1% (inactive) | 92.5 | -47.6% (inactive) | 114 | -0.553 (inactive) | -2.5e-05 (inactive) | 0.00632 (inactive) | 6.17% (inactive) | 10.6% (inactive)
25 | Cc1ccc(O)c(NC(=O)COc2cc(C)ccc2C)c1 | 431 | 11.4% (inactive) | 3% (inactive) | 106 | -71.5% (inactive) | 115 | -0.473 (inactive) | 4.1e-05 (inactive) | 0.00732 (inactive) | -3.99% (inactive) | -13.6% (inactive)
26 | C=CCn1c(COc2ccccc2F)nnc1SCC(=O)N1CC(=O)Nc2ccccc21 | 390 | -23.5% (inactive) | 28% (inactive) | 100 | 4% (inactive) | 121 | -0.355 (inactive) | 2.1e-06 (inactive) | 0.00612 (inactive) | -13.7% (inactive) | -13.8% (inactive)
27 | COC(=O)c1oc2ccc(OC)cc2c1N | 669 | 5.5% (inactive) | 18.1% (inactive) | 85.1 | -4.2% (inactive) | 101 | -0.523 (inactive) | 5.1e-06 (inactive) | 0.00575 (inactive) | -31.8% (inactive) | -55% (inactive)
28 | Cc1ccc(-n2c(=O)c3sccc3n(CC(=O)NCc3ccco3)c2=O)cc1 | 488 | 0.3% (inactive) | 21.9% (inactive) | 103 | -9.8% (inactive) | 108 | -0.579 (inactive) | -3.1e-05 (inactive) | 0.0056 (inactive) | 6.07% (inactive) | 12.8% (inactive)
